The nature of test [1]: Cytotoxicity against human HepA cells after 72 hrs by methylene blue assay. The class given is functional, cell-based. Put shortly: (§1)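 Cells grown in RPMI-1640 at 37 °C under 5% CO2, seeded at 2880 cells/well and left 3 h before adding samples. Samples prepared at 1, 10, 40 and 100 μg/mL, then 3 days at 37 °C. Cells fixed in 10% formal saline, stained with 1% methylene blue in 0.01 M borate buffer, washed, and dye eluted with ethanol/0.1 M HCl (1:1). A650 read. IC50 is 50% absorbance reduction vs untreated cells.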

For another test, the system named is KB. Kind of test: Cytotoxicity against human KB cells after 72 hrs by methylene blue assay. The format is functional, cell-based. An outline of the steps:
as §1

≈ marks a conversion by molar mass, not a printed value. Starred links: 1 amine or outer side, 2 acyl side, 3 side chain; linkers in the order of their positions; H or OH if unused. Positions of bridges follow the written chain, without caps; N, C: chain ends. Non-standard residues stand in square brackets, D forms with d. Residues, ends and D or L forms follow the SMILES beside them. Chains are numbered I, II in the order given. Actinocin(1to9) = Cc1c2oc3c(C)ccc(C(=O)[*:2])c3nc-2c(C(=O)[*:1])c(N)c1=O; NMeV = CN[C@H](C(=O)O)C(C)C; Sar = CNCC(=O)O

Our source for the IC50 values is ChEMBL document CHEMBL1155730, “Taxane diterpenoids from the stem bark of Taxus mairei” (J Nat Prod, 2001).

Regarding `CC(=O)OC[C@H]1[C@H]2[C@H](O)[C@]3(C(C)(C)O)C[C@H](OC(C)=O)C(C)=C3[C@@H](OC(C)=O)[C@H](OC(C)=O)[C@]2(C)[C@@H](OC(C)=O)C[C@@H]1OC(C)=O`, the IC50 is 2.7 µg/mL (≈ 4.12 µM) in test [1] and greater than 20 µg/mL in the test with KB.
For `CC(=O)O[C@@H]1C2=C(C)[C@@H](O)C[C@@]2(C(C)(C)O)[C@@H](OC(C)=O)[C@@H]2[C@]3(OC(C)=O)CO[C@@H]3C[C@H](OC(C)=O)[C@@]2(C)[C@H]1O` [TAXUMAIROL W] the same measures were 7 µg/mL (≈ 12.3 µM) and greater than 20 µg/mL.
For `CC(=O)O[C@@H]1C2=C(C)[C@@H](OC(=O)c3ccccc3)C[C@@]2(C(C)(C)O)[C@@H](O)[C@@H]2[C@]3(OC(C)=O)CO[C@@H]3C[C@H](OC(C)=O)[C@@]2(C)[C@H]1OC(=O)c1ccccc1` the same measures were greater than 20 µg/mL and greater than 20 µg/mL.
For `Cc1c2oc3c(C)ccc(C(=O)N[C@@H]4C(=O)N[C@H](C(C)C)C(=O)N5CCC[C@H]5C(=O)N(C)CC(=O)N(C)[C@@H](C(C)C)C(=O)O[C@@H]4C)c3nc-2c(C(=O)N[C@@H]2C(=O)N[C@H](C(C)C)C(=O)N3CCC[C@H]3C(=O)N(C)CC(=O)N(C)[C@@H](C(C)C)C(=O)O[C@@H]2C)c(N)c1=O` [DACTINOMYCIN] (I: T[dV]P[Sar][NMeV] / II: T[dV]P[Sar][NMeV]; ester I:1-I:C, II:1-II:C; linker I:N-II:N via Actinocin(1to9)), in test [1], the half-inhibitory concentration (IC50) was 0.01 µg/mL (≈ 0.00797 µM).
Consider `CC(=O)O[C@H]1C(=O)[C@@]2(C)[C@H]([C@H](OC(=O)c3ccccc3)[C@]3(O)C[C@H](OC(=O)[C@H](O)[C@@H](NC(=O)c4ccccc4)c4ccccc4)C(C)=C1C3(C)C)[C@]1(OC(C)=O)CO[C@@H]1C[C@@H]2O` [PACLITAXEL], for which the half-maximal inhibitory concentration (IC50) (in test [1]; with KB) was less than 0.1 µg/mL throughout.
With `CC(=O)OC[C@H]1[C@H]2[C@H](O)[C@]3(C(C)(C)O)C[C@H](O)C(C)=C3[C@@H](O)[C@H](OC(C)=O)[C@]2(C)[C@@H](OC(C)=O)C[C@@H]1OC(C)=O` [TAXUMAIROL V], the half-maximal inhibitory concentration (IC50) in test [1] amounted to 1.6 µg/mL (≈ 2.8 µM); in the test on KB, 3.9 µg/mL (≈ 6.83 µM).
Taken in the same sequence, the figures for `CC(=O)OC[C@H]1[C@H]2[C@H](O)[C@]3(C(C)(C)O)C[C@H](OC(C)=O)C(C)=C3[C@@H](O)[C@H](OC(C)=O)[C@]2(C)[C@@H](OC(C)=O)C[C@@H]1OC(C)=O` [TAXUMAIRO U] were 0.3 µg/mL (≈ 0.49 µM) and 10.3 µg/mL (≈ 16.8 µM).
Take `CO[C@@]12[C@H](COC(N)=O)C3=C(C(=O)C(C)=C(N)C3=O)N1C[C@@H]1N[C@@H]12` [MITOMYCIN]: the IC50 in test [1] came to 0.01 µg/mL (≈ 0.0299 µM).
